From ChEMBL document CHEMBL4513216, “Probing the Open Global Health Chemical Diversity Library for Multistage-Active Starting Points for Next-Generation Antimalarials” (ACS Infect Dis, 2020)

Test: Toxicity liver stage against HepG2, at 10uM
Type: cell-based
Design: test concentration 10 uM, cell line HepG2-A16-CD81EGFP
Details: human, HepG2-A16-CD81EGFP cells; read-out: INHIBITION
Outline: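 Uninfected HepG2-A16-CD81EGFP cells, 3 × 10^3 per well, 1536-well, plated on prespotted compound at 10 μM final, parasite-free screening media added to match infected plates; puromycin 10 μM positive, DMSO 0.5% negative; run in parallel with 48 h PbLuc assay at 37 °C, 5% CO2; viability by CellTiter-Glo luminescence, normalized to controls.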

Row | SMILES | cytotoxicity at 10 µM [%]
1 | CCC(NC(=O)c1cc(CC(C)C)nn1C)c1ccnn1C (centres undefined) | -146
2 | CCc1oc(C(=O)N[C@@H]2c3ccccc3C[C@@H]2O)cc1C | 0.243
3 | COCCn1ccnc1C1CCCN(C(=O)CSc2nnc(C)o2)C1 (centres undefined) | -4.3
4 | O=C(c1ccco1)N1CC[C@@H]2O[C@@H](COCCN3CCCC3)CC[C@@H]21 | -76.8
5 | Cc1nn(C)c(Cl)c1C1CCCN1c1ncnc2[nH]ccc12 (centres undefined) | 10.9
6 | Cc1nc(-c2cccc(C#N)c2)nn1CC1(O)CCCCC1 | -2.62
7 | CCc1nnc(C(C)N2CCN(CCC(=O)NC3CC3)CC2)o1 (centres undefined) | 16
8 | O=C(C1CC(F)(F)C1)N1C[C@@H]2CN(Cc3ccsc3)CCO[C@@H]2C1 | -93.5
9 | O=C(c1ccc(NCc2cccc(F)c2)cc1)N1CCCC1 | 10.1
10 | COCCN1CCOCC12CCN(Cc1ccn(C)n1)CC2 | -3.39
11 | CC1CCc2n[nH]c(C(=O)NCCCc3ccco3)c2C1 (centres undefined) | -23.2
12 | Cc1cc(SCC(N)=O)nc(-c2cccc(F)c2)n1 | -1.9
13 | Cc1ccccc1C(=O)Nc1ccc([C@H]2OCC(=O)N(C)[C@@H]2CO)cc1 | 0.461
14 | COCCN1CCN(Cc2ccoc2)Cc2cccnc21 | -75
15 | CCCc1ccc(CN2CCN(C(=O)NCC)[C@H]3CS(=O)(=O)C[C@H]32)o1 | 2.71
16 | O=C(c1coc2ccccc12)N1CCCC1 | -1.15
17 | O=C(CCN1CCCC(CC2CC2)(C(=O)O)C1)NC1CCCC1 (centres undefined) | 18.7
18 | CC(C)OC[C@H]1CCC[C@]12CN(S(=O)(=O)c1cccs1)CCO2 | -1.52
19 | CO[C@@H]1CCN(Cc2ccccn2)[C@@H]2CN(Cc3ccco3)C[C@@H]21 | 6.73
20 | CN(C)C(=O)CN1CCCCC1c1nc(N)ncc1-c1ccccc1 (centres undefined) | 4.19
21 | COCc1nc(N(C)C)ncc1C(=O)OC | 13.2
22 | CN1CCC(c2cncc(-c3cccc(Cl)c3)n2)CC1 | -20.8

Row | SMILES | cytotoxicity at 10 µM [%]
23 | O=C(Nc1cncc(Br)c1O)c1ccon1 | 15.4
24 | Cc1oc(-c2nc(C#N)c(N(C)C)o2)cc1S(=O)(=O)N1CCCC1 | -8.87
25 | Cc1ccc(CN2Cc3nnn(C)c3C(COCc3ccccc3)C2)o1 (centres undefined) | 5.44
26 | Cc1ccc(CNC(=O)CCNS(C)(=O)=O)cc1 | -5.07
27 | CCOCC(O)CN1CCN(C(=O)c2ccccc2Cl)CC1 (centres undefined) | -1.96
28 | Cc1cccc(CN2CC[C@@H]3O[C@@H](C(=O)N4CCN(C)CC4)C[C@@H]32)c1 | 8.01
29 | COc1ccc(S(=O)(=O)N2CCC[C@@H]3CN(C(=O)C4CC4)C[C@@H]32)cc1 | 14.7
30 | Cc1cccc(C(=O)N2C[C@@H](OCc3cccnc3)[C@H]3OCCC[C@@H]32)n1 | -1.75
31 | CC(O)(CNc1ccccn1)c1ccccc1 (centres undefined) | -44.3
32 | CC(C)c1nc(CSc2nnc(C3CC3)n2CC(N)=O)no1 | -147
33 | Cc1nc(C2CCCN2CCCc2nc3ccccc3o2)no1 (centres undefined) | -9.24
34 | COCc1ncc(CN2CC[C@@H](NC(=O)c3cccnc3)[C@H](O)C2)cn1 | -7.28
35 | Cc1cc(CN2CC[C@H]3[C@H]2CCN3CC(=O)N(C)C)oc1C | -5.6
36 | O=C(Cc1ccc2c(c1)OCO2)N1CCCN(c2nccs2)CC1 | -11.9
37 | O=C(c1cccnc1)N1CCc2ncnc(C3CCOC3)c2CC1 (centres undefined) | 4.22
38 | CCc1cc(NC(=O)C(c2cccc(F)c2)N2CCOCC2)[nH]n1 (centres undefined) | -10.3
39 | CC(C(=O)Nc1nccs1)N(C)Cc1cccc(C#N)c1 (centres undefined) | 1.88
40 | CC(=O)NC1CCCN(c2ccc(C#N)cc2C(F)(F)F)C1 (centres undefined) | 7.44
41 | CCS(=O)(=O)CCSc1cccc(C#N)c1 | -3.24
42 | CCCOc1ccc(C(=O)N2CCN3CCNC(=O)C3C2)cc1Cl (centres undefined) | -1.65
43 | CC(C)C(=O)NCCC(=O)N1CCN(c2ccccn2)CC1 | -6.13
44 | Nc1nccc(N2CCNC(C(=O)NCc3ccccn3)C2)n1 (centres undefined) | -48.5

Row | SMILES | cytotoxicity at 10 µM [%]
45 | COc1c(CNC2(c3noc(C)n3)CCC2)c(C(C)C)nn1C | 2.08
46 | CSc1ccc(NC(=O)NCc2nncn2C2CC2)cc1F | 0
47 | O=S(=O)(c1ccccc1)N1CCC2(CCCN2CC2CCCC2)C1 (centres undefined) | 4.4
48 | Cc1nc2n(n1)CC(NCc1cc(Cl)c3c(c1)OCCCO3)CC2 (centres undefined) | -4.15
49 | COc1ccccc1OC1CCN(C(=O)c2cnc(C)s2)CC1 | -19.2
50 | CSc1ncccc1C(=O)NCc1ccc(CS(=O)(=O)NC(C)C)cc1 | 4.4
51 | O=C(c1cccn1Cc1cccs1)N1CCC(C(=O)N2CCCC2)CC1 | -1.23
52 | CNC(=O)CN1CC[C@H]2CN(C(=O)c3ccccc3F)C[C@H]2C1 | -1.34
53 | COC[C@@]12CCC[C@@H]1CN(C(=O)COc1ccccc1OC)C2 | -106
54 | COCCN1CC2(CCCN(c3ncc(Cl)cc3F)C2)CCC1=O (centres undefined) | 21.8
55 | CC(C)OCCN1CCC(Nc2ccc(C#N)cc2F)CC1 | -4.94
56 | Cc1noc(C(C)N2CCN(c3ncnc4ccccc34)CC2)n1 (centres undefined) | 17.7
57 | COC[C@@]12CC[C@@H](N3CCOCC3)C[C@H]1CCN(c1ncccn1)C2 | -11.9
58 | CN(C)CCn1ccc2ccc(NC(=O)c3ccncc3F)cc21 | -1.53
59 | Cc1ccc(-n2nnc(CC(=O)N3CCN(C(C)C)CC3)c2C)cc1 | -3.36
60 | COc1ccccc1Cc1cncc(N2CC(C(=O)O)C2)n1 | 2.71
61 | COc1cc(CN(C)C(=O)NCc2cccc3c2OCO3)ccc1SC | -6.08
62 | CN1CC(c2ccccc2)C2(CCN(C(=O)c3cccn3C)CC2)C1=O (centres undefined) | 3.83
63 | COCCN1C2(CCN(C(=O)c3cccs3)C2)c2ccccc2S1(=O)=O (centres undefined) | -131
64 | CS(=O)(=O)N1CCCn2nc(CNc3ncccn3)cc2C1 | 4.83
65 | CC(CNC(=O)c1ccccc1Oc1cccnc1)N(C)C (centres undefined) | -9.29
66 | Cn1cc(CN2CCC[C@]3(C[C@@H](Oc4ncccc4F)CO3)C2)cn1 | 9.66

Row | SMILES | cytotoxicity at 10 µM [%]
67 | CC(=O)N(Cc1ncc(C)o1)C1CCN(CCNC2CCCCC2)C1 (centres undefined) | 15.4
68 | Cc1ccc(-c2cc(CN3CCc4cnc(C)nc4C3)on2)cc1 | 4.88
69 | CC(C)(C)c1cc(NC(=O)CN2CCC(N3CCNC3=O)CC2)on1 | -2.05
70 | N#Cc1ccc(N2CCCC3(CCN(c4cccnc4)CC3)C2)cc1 | 55.5
71 | COc1ccc(NC(C)C(=O)N2CCN(c3ccccc3)CC2)cn1 (centres undefined) | 9.75
72 | O=C1N(Cc2ccncc2)CCC12CCCN(c1ncc(F)cn1)C2 (centres undefined) | -7.38
73 | COCCN(C)CC1CCCN1S(=O)(=O)Cc1ccccc1F (centres undefined) | 6.84
74 | CCC[C@@H]1CN(S(=O)(=O)c2ccc(C)c(F)c2)C[C@H]1N(C)C | 26.7
75 | CN(Cc1ccco1)Cc1ccccc1CNC(=O)c1ccc[nH]1 | -4.11
76 | Cc1cc(S(=O)(=O)N2CCCc3ccc(F)cc32)sc1C(=O)O | 18.1
77 | Cc1cc(CC(=O)NC(C)c2ccc(OCC3CC3)c(F)c2)n[nH]1 (centres undefined) | 4.75
78 | Cc1ccc(C2CCCN2S(=O)(=O)N(C)Cc2cnn(C)c2)o1 (centres undefined) | 15.8
79 | COCCNc1ccc(CC2CCCN(C3CCOCC3)C2)nn1 (centres undefined) | 6.38
80 | O=C(NCc1ccccn1)[C@@H]1COC[C@H]2CN(C3CCC3)C[C@H]21 | -79.1
81 | Cc1ccc(CNC2CCCc3c2cnn3Cc2ccccc2)s1 (centres undefined) | 0.338
82 | O=C(c1cc2ccccc2s1)N1CCC(C(=O)O)(n2cccn2)CC1 | 11.3
83 | CC(C)c1nn(C)c(N(C)C)c1CNCc1ccnc(N(C)C)c1 | 1.36
84 | CC(=O)N1CCC(NS(=O)(=O)c2cccnc2)CC1 | -2.73
85 | CCSCCNC(=O)c1cnc(-c2ccccc2)nc1O | -1.54
86 | O=C1CCC2(CCCN(C(=O)Cc3ccccc3)C2)N1 (centres undefined) | 8.18
87 | CCCC1(CO)CCCN(c2ncnc3c2c(C)nn3C)C1 (centres undefined) | 2.72
88 | CCN1CC2(CC1=O)CN(C(=O)c1cccs1)CCN(C(=O)N(C)C)C2 (centres undefined) | 2

Row | SMILES | cytotoxicity at 10 µM [%]
89 | CC(C)c1nccn1C1CCCN(C(=O)CCc2cscn2)C1 (centres undefined) | -7.81
90 | NC(=O)Cn1ccc(O)c(Cc2ccc(Cl)cc2Cl)c1=O | 8.85
91 | CCOCC1CC2(CCN(C(=O)c3ccccn3)CC2)CO1 (centres undefined) | -3.76
92 | COc1cc(F)ccc1N1CCN(Cc2nc(C)c(C)o2)CC1 | 10.7
93 | COCCN1CCC(c2nc3ccc(NC4CCC4)cn3n2)CC1 | -119
94 | O=C(C1CCC2(CCN(c3nncs3)CC2)C1)N1CCCC1 (centres undefined) | 9.43
95 | CC(NC(=O)CCCc1nc(C(C)(C)C)no1)c1nnc2n1CCC2 (centres undefined) | -0.527
96 | O=C(CNc1cccc(S(=O)(=O)C(F)F)c1)Nc1ccccc1 | -48.4
97 | Cc1cc2cccc(C(=O)N3CC[C@](C)(O)[C@H](C)C3)c2o1 | 4
98 | CCc1nc(C2CCCN2C(=O)CCc2cscn2)no1 (centres undefined) | -3.12
99 | CNS(=O)(=O)c1ccc(C)c(C(=O)NCCNc2ncccn2)c1 | -1.87
100 | Cn1nc(C#N)c2c1CN(C(=O)c1ccco1)CCC2 | -133
101 | C[C@@H]1CN(S(=O)(=O)c2ccc(F)cc2Cl)C[C@]1(C)O | -2.83
102 | COc1ccc(CNCC2CCN(c3ccccc3OC)C2)cc1O (centres undefined) | -8.54
103 | CC(C(=O)NCc1ccc(N2CCCCC2)nc1)n1cncn1 (centres undefined) | -10.3
104 | COc1ncccc1CN1CCn2c(C(=O)N3CCCC3)cnc2C1 | 8.28
105 | CC(CNC(=O)c1cnccn1)Oc1ccc(F)cc1 (centres undefined) | -2.55
106 | CC(C)CC(NC(=O)C1=CCCC1)C(=O)N1CCC(CO)CC1 (centres undefined) | 8.23
107 | COc1ccc(C(=O)Cn2cnnc2[S+](C)[O-])cc1Cl (centres undefined) | -8.17
108 | CCC(C)NS(=O)(=O)Cc1cccc(NC(=O)C(C)C)c1 (centres undefined) | 5.36
109 | CCOc1cc(C(=O)N2CCCC(n3cncn3)C2)ccc1C (centres undefined) | -4.35
